The values below come from ChEMBL document CHEMBL4152363, “Andrographolide derivative as STAT3 inhibitor that protects acute liver damage in mice” (Bioorg Med Chem, 2018).

For data set [1], the system named is Mus musculus. Briefly: Reduction in MMP9 mRNA expression level in CCL4-induced acute liver damage in Balb/c mouse at 30 mg/kg, po qd for 7 days measured after 16 hrs post CCL4 challenge by qRT-PCR method. The data set is classed as functional, organism-based. The method, boiled down:
(§1)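 Mice given 30 mg/kg orally once daily 7 days before sc CCl4 (40% in olive oil, 10 ml/kg); livers harvested 16 h later, PBS-washed, stored at −70 °C for RNA extraction and transcript quantification; n=5, two independent experiments.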
Background: In qPCR the cycle at which signal appears reflects the starting amount.

The subject of data set [2] is Mus musculus. Briefly: Reduction in serum AST level in CCL4-induced acute liver damage in Balb/c mouse at 30 mg/kg, po qd for 7 days measured after 16 hrs post CCL4 challenge […]. In kind it is functional, organism-based.
The test system of data set [3] is Mus musculus. Briefly: Reduction in SMAD4 mRNA expression level in liver of CCL4-induced acute liver damage in Balb/c mouse at 30 mg/kg, po qd for 7 days measured after 16 hrs post CCL4 challenge by qRT-PCR method. The data set is classed as functional, organism-based. The method, boiled down:
as §1

In another data set the test system is HeLa. Briefly: Cytotoxicity against human HeLa cells. The data set is classed as cell-based. Put shortly: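 AD-293 or HeLa cells grown in high-glucose DMEM with 10% FBS and 1% penicillin-streptomycin; compound exposure 24 h; cytotoxicity reported as CC10.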
The test system of data set [4] is Mus musculus. Briefly: Reduction in SMAD2 mRNA expression level in liver of CCL4-induced acute liver damage in Balb/c mouse at 30 mg/kg, po qd for 7 days measured after 16 hrs post CCL4 challenge by qRT-PCR method. In kind it is functional, organism-based. The method, boiled down:
as §1

The test system of data set [5] is Mus musculus. Briefly: Antiinflammatory activity in CCL4-induced acute liver damage Balb/c mouse model assessed as decrease in serum MCP-1 levels at 30 mg/kg, po qd for 7 days measured after 16 hrs post CCL4 challenge. The data set is classed as functional, organism-based. Put shortly:
(§2)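 BalB/C males dosed orally 30 mg/kg daily for 7 days, then sc CCl4 (40% in olive oil, 10 ml/kg); serum collected 16 h post-CCl4 after CO2 anaesthesia, stored at −70 °C until IL-6, MCP-1 or TGF-β analysis; n=5.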

Data set [6] relates to Mus musculus. Briefly: Reduction in serum ALT level in CCL4-induced acute liver damage in Balb/c mouse at 30 mg/kg, po qd for 7 days measured after 16 hrs post CCL4 challenge […]. The data set is classed as functional, organism-based.
In data set [7] the test system is Mus musculus. Briefly: Hepatoprotective activity against CCL4-induced acute liver damage in Balb/c mouse assessed as decrease in number of necrotic cells at 30 mg/kg, po qd for 7 days measured after 16 hrs post CCL4 challenge by hematoxylin-eosin staining based light microscopy. In kind it is functional, organism-based. Put shortly: (§3)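 Male BalB/C mice given oral 30 mg/kg daily for 7 days, then sc CCl4 (40% in olive oil, 10 ml/kg); sacrificed 16 h later; livers fixed in 10% formaldehyde, paraffin sections stained with H&E or Masson's trichrome, light microscopy, ≥3 sections per liver; n=5, two experiments.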

The test system of data set [8] is Mus musculus. Briefly: Hepatoprotective activity against CCL4-induced acute liver damage in Balb/c mouse assessed as decrease in hepatic damage at 30 mg/kg, po qd for 7 days measured after 16 hrs post CCL4 challenge by hematoxylin-eosin staining based light microscopy. In kind it is functional, organism-based. The method, boiled down: as §3
Data set [9] relates to Mus musculus. Briefly: Antiinflammatory activity in CCL4-induced acute liver damage Balb/c mouse model assessed as decrease in serum TGF-beta levels at 30 mg/kg, po qd for 7 days measured after 16 hrs post CCL4 challenge. The data set is classed as functional, organism-based. The method, boiled down: as §2
Data set [10] has as its target T1, Signal transducer and activator of transcription 1-alpha/beta (Homo sapiens) (UniProt P42224).
T1 sequence (whole entry): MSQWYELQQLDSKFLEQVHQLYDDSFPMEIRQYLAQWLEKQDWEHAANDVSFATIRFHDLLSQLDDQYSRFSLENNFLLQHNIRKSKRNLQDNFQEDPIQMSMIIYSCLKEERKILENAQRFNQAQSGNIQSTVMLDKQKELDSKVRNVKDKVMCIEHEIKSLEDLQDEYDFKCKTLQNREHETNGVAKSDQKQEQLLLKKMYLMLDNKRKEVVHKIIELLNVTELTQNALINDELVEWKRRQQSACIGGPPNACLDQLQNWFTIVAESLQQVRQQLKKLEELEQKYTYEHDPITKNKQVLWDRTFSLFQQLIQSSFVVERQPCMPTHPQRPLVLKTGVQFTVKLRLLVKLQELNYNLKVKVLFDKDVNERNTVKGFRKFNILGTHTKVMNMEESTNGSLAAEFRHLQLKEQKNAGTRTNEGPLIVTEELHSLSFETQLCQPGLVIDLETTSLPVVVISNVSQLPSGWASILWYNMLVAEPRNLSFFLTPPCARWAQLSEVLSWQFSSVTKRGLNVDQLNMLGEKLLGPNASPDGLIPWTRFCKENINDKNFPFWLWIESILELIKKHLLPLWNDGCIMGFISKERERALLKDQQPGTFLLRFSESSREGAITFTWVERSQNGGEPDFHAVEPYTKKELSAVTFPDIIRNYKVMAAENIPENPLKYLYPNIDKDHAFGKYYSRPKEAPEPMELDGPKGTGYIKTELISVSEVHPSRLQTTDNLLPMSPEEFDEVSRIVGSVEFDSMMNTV
Briefly: Inhibition of IFNgamma-stimulated STAT1 phosphorylation at Tyr701 residues in human AD293 cell lysates incubated with IFNgamma followed by compound addition at 10 uM by Western blot analysis. Put shortly: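 AD-293 cells treated with 1 μg/mL IFN-γ alone or with compounds at 10 μM; phospho- and total STAT1 and STAT3 assessed by western blot; representative of at least three independent experiments.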
Background: Immunoblotting shows a protein as a band on a membrane.

Data set [11] relates to Mus musculus. Briefly: Hepatoprotective activity against CCL4-induced acute liver damage in Balb/c mouse assessed as increase in number of PCNA positive cells at 30 mg/kg, po qd for 7 days measured after 16 hrs post CCL4 challenge by hematoxylin staining based immunohistochemistry method. In kind it is functional, organism-based. The method, boiled down: (§4)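 Liver sections from mice dosed orally 30 mg/kg daily 7 days then sc CCl4, killed 16 h after; H2O2 block, goat serum/BSA/gelatin blocking 1 h RT, primary antibody (α-SMA, Ki67, PCNA or STAT3) 4 °C overnight, HRP secondary, DAB, hematoxylin counterstain; >30 fields at 400× quantified; n=5.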

Data set [12] has as its target T2, Signal transducer and activator of transcription 3 (Homo sapiens, UniProt P40763). Briefly: Inhibition of IFNgamma-stimulated STAT3 activation in human AD293 cells incubated with IFNgamma for 16 hrs followed by compound addition measured after 24 hrs by luciferase reporter gene assay. The data set is classed as cell-based. Put shortly:
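AD-293 or HeLa cells in DMEM/10% FBS stimulated with 20 pg/mL IFN-γ; compound treatment 24 h; luciferase activity measured in cell extracts; EC50 derived.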

For data set [13], the system named is Mus musculus. Briefly: Antifibrotic activity in CCL4-induced acute liver damage Balb/c mouse model assessed as decrease in collagen deposition in liver at 30 mg/kg, po qd for 7 days measured after 16 hrs post CCL4 challenge by masson trichome staining based assay. In kind it is functional, organism-based. The method, boiled down: as §3
The target in data set [14] is T2, Signal transducer and activator of transcription 3. Briefly: Inhibition of IL-6 stimulated STAT3 activation in human AD293 cells incubated with IL-6 for 16 hrs followed by compound addition measured after 6 hrs by luciferase reporter gene assay. The data set is classed as cell-based. The method, boiled down:
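AD-293 cells stimulated with 2.5 μg/mL IL-6; compound treatment 6 h; luciferase activity read from cell extracts; EC50 derived.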
(In a reporter assay the amount or activity of a reporter protein is the signal.)

Data set [15] relates to Mus musculus. Briefly: In vivo inhibition of STAT3 expression level in CCL4-induced acute liver damage in Balb/c mouse assessed as decrease in nuclear STAT3 phosphorylation at 30 mg/kg, po qd for 7 days measured after 16 hrs post CCL4 challenge by hematoxylin staining based immunohistochemistry method. In kind it is functional, organism-based. The method, boiled down:
as §4

Calls of active or inactive are those of the source. The calls are words filed in the database; no cut-off is given here.

T2 sequence (P40763 whole entry): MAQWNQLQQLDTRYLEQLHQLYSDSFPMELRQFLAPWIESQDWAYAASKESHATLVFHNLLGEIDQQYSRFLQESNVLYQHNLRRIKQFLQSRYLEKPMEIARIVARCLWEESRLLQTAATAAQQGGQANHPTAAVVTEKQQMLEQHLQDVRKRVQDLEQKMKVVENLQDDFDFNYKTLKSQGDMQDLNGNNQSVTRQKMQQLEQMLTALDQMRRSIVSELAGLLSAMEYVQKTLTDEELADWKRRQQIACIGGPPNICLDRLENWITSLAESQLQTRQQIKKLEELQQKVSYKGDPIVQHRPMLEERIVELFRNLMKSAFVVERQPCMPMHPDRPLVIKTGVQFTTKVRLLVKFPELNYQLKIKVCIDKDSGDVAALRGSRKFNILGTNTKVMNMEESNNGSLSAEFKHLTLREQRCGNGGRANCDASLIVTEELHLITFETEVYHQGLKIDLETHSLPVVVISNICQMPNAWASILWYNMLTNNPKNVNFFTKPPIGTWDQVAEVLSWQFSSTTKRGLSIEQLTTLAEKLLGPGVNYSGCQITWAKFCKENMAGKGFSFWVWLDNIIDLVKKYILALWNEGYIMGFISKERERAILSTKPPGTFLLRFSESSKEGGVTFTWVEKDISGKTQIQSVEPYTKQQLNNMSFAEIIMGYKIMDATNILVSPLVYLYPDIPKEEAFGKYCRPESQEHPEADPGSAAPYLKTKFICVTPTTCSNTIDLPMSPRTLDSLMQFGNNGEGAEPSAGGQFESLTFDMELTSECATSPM

On to `CC(C)(C)[Si](C)(C)O[C@@H]1COC(=O)/C1=C/C[C@@H]1[C@]2(CC[C@H]3[C@@]1(C)CCC(=O)[C@@]3(C)CO)CO2`, for which the result in the data set on Mus musculus [1], with Mus musculus [2], with Mus musculus [3], in the data set on Mus musculus [4] and with Mus musculus [6] was inactive. Moreover, the CC10 in the data set with HeLa is more than 10 µM. The result in the data set on Mus musculus [5], in the data set with Mus musculus [7], with Mus musculus [8], with Mus musculus [9], in the data set with Mus musculus [11] and with Mus musculus [13] was Active. Further, in data set [10], the inhibition entry was “inactive”. Besides, the half-maximal effective concentration (EC50) in [12] was determined as 5.99 µM; in [14] it was 3.95 µM. Besides, the inhibition entry in the data set with Mus musculus [15] is “Active”.

Usually EC50 stands for the concentration that produces a half-maximal response. Higher therefore signals a need for much substance.
